From ChEMBL document CHEMBL3244321, “Nitramino acids. Synthesis and biological evaluation of 1-nitroproline, 1-nitropipecolic acid, and N-nitrosarcosine” (J Med Chem, 1977)
Activity calls are given as the source filed them. The rule behind the calls is not given here.

Key:
Salmonella typhimurium [1] = experiment: Mutagenicity in Salmonella typhimurium TA100 assessed as revertant colonies at 300 umol incubated under anaerobic conditions for 16 to 17 hrs followed by 48 hrs under aerobic conditions by Ames test; format: toxicity, organism-based; details: salmonella enterica subsp. enterica serovar typhimurium
How it was run: (§1)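 Ames plate-incorporation assay. Overnight TA-100 nutrient-broth culture, about 10^7 cells per plate. Compound solutions were adjusted to pH 7 and filter-sterilized, then mixed in a histidine-biotin-limited agar overlay on minimal glucose agar, with or without S-9. S-9 was the 9000g supernatant of 25% liver homogenate in 0.15 M KCl from phenobarbital-treated male Sprague-Dawley rats. Plates were incubated aerobically at 37 °C in the dark for 2 days, or anaerobically (Gas-Pak) for 16-17 h and then aerobically for 48 h. Revertants were counted in triplicate and averaged. Matched vehicle/condition background was subtracted.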

Salmonella typhimurium [2] = experiment: Mutagenicity in Salmonella typhimurium TA100 assessed as revertant colonies at 300 umol incubated under aerobic conditions in dark for 2 days by Ames test in presence of Sprague-Dawley rat liver S9 fraction; format: toxicity, organism-based; details: salmonella enterica subsp. enterica serovar typhimurium, s9, 48 h; how it was run: as §1
Pseudomonas aeruginosa = experiment: Antibacterial activity against Pseudomonas aeruginosa ATCC 27853 assessed as inhibition of bacterial growth at up to 100 ug/ml after 7 hrs by spectrophotometer; format: functional, organism-based
How it was run: (§2)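 Tested at 10, 25, 50 and 100 µg/mL in Mueller-Hinton broth at 37 °C with rotary shaking at 150 rpm. Incubation was 16 h for E. coli and 7 h for P. aeruginosa. Growth was read turbidimetrically at 600 nm.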

[3] = Acute toxicity in ip dosed Swiss-Webster mouse measured after 72 hrs; format: organism-based; details: in vivo
Salmonella typhimurium [4] = experiment: Mutagenicity in Salmonella typhimurium TA100 assessed as revertant colonies at 300 umol incubated under anaerobic conditions for 16 to 17 hrs followed by 48 hrs under aerobic conditions by Ames test in presence of Sprague-Dawley rat liver S9 fraction; format: toxicity, organism-based; details: salmonella enterica subsp. enterica serovar typhimurium; how it was run: as §1
Candida albicans [5] = experiment: Antifungal activity against Candida albicans ATCC 11651 assessed as inhibition of fungal growth up to 100 ug/ml after 16 hrs by spectrophotometer; format: functional, organism-based
How it was run: (§3)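 Yeast nitrogen base (pH 7.0), with compound at 10, 25, 50 and 100 µg/mL. Incubated 16 h at 37 °C with 150 rpm rotary shaking. Turbidity was read at 600 nm.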

Salmonella typhimurium [6] = experiment: Mutagenicity in Salmonella typhimurium TA100 assessed as revertant colonies at 300 umol incubated under aerobic conditions in dark for 2 days by Ames test; format: toxicity, organism-based; details: salmonella enterica subsp. enterica serovar typhimurium, 48 h; how it was run: as §1
Candida albicans [7] = experiment: Antifungal activity against Candida albicans clinical isolate assessed as inhibition of fungal growth up to 100 ug/ml after 16 hrs by spectrophotometer; format: functional, organism-based; how it was run: as §3
Escherichia coli = experiment: Antibacterial activity against Escherichia coli ATCC 25922 assessed as inhibition of bacterial growth at up to 100 ug/ml after 16 hrs by spectrophotometer; format: functional, organism-based; how it was run: as §2
[8] = test system: Mycolicibacterium smegmatis; experiment: Antibacterial activity against Mycobacterium smegmatis H607 assessed as inhibition of bacterial growth up to 100 ug/ml after 22 hrs by spectrophotometer; format: functional, organism-based
How it was run: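 Sauton synthetic medium, with compound at 10, 25, 50 and 100 µg/mL. Incubated 22 h at 37 °C with rotary shaking at 150 rpm. Growth was measured turbidimetrically at 600 nm.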

Row | SMILES | Activity (Salmonella typhimurium [1]) | Activity (Salmonella typhimurium [2]) | inhibition (Pseudomonas aeruginosa) | LD50 at 72 h [3] [µmol/kg] | Activity (Salmonella typhimurium [4]) | inhibition (Candida albicans [5]) | Activity (Salmonella typhimurium [6]) | inhibition (Candida albicans [7]) | inhibition (Escherichia coli) | inhibition [8]
1 | O=C(O)C1CCCCN1[N+](=O)[O-] (racemic) | Non-toxic | Non-toxic | inactive | 2100 | Non-toxic | inactive | Non-toxic | inactive | inactive | inactive
2 | O=C(O)[C@H]1CCCN1[N+](=O)[O-] | – | – | inactive | 1390 | – | inactive | – | inactive | inactive | inactive
3 | O=C(O)[C@@H]1CCCN1[N+](=O)[O-] | Non-toxic | Non-toxic | inactive | 1170 | Non-toxic | inactive | Non-toxic | inactive | inactive | inactive
